Laboratory results from ChEMBL document CHEMBL2346503, “Synthesis and evaluation of novel (18)F-labeled spirocyclic piperidine derivatives as σ1 receptor ligands for positron emission tomography imaging” (J Med Chem, 2013).

Columns and labels:
Muscle tissue [1] = assay: Biodistribution in ICR mouse muscle at 370 kBq, iv after 120 mins by gamma-counting analysis; format: ADME, organism-based; details: in vivo, 2 h
Summary of the method: (§1)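 Male ICR mice, n = 5 per time point, given the radiotracer in saline (370 kBq, 0.1 mL) by intravenous injection. Killed by decapitation at 2, 30, 60 or 120 min. Organs were excised, weighed and gamma-counted with decay correction. Uptake is expressed as % injected dose per gram of wet tissue against diluted standards of the injected material; stomach and intestine are expressed as % injected dose per organ. Mean ± SD.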

Blood = assay: Biodistribution in ICR mouse blood at 370 kBq, iv after 120 mins by gamma-counting analysis; format: ADME, organism-based; details: in vivo, 2 h
Summary of the method: (§2)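 Male ICR mice (n = 5 per group) got 370 kBq tracer in 0.1 mL saline by iv injection. They were decapitated at 2, 30, 60 or 120 min, and organs were weighed and γ-counted. %ID/g was found against diluted aliquots of the injected dose, decay-corrected, and given as mean ± SD.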

Bone [2] = assay: Biodistribution in ICR mouse bone at 370 kBq, iv after 60 mins by gamma-counting analysis; format: ADME, organism-based, Bone element; details: in vivo, 1 h; summary of the method: as §2
Muscle tissue [3] = assay: Biodistribution in ICR mouse muscle at 370 kBq, iv after 60 mins by gamma-counting analysis; format: ADME, organism-based; details: in vivo, 1 h; summary of the method: as §1
Intestine [4] = assay: Biodistribution in ICR mouse intestine assessed per organ at 370 kBq, iv after 60 mins by gamma-counting analysis; format: ADME, organism-based; details: in vivo, 1 h
Summary of the method: (§3)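 Male ICR mice (n = 5) got 370 kBq iv in 0.1 mL saline and were decapitated at 2, 30, 60 or 120 min. Whole intestine was γ-counted and expressed as percent injected dose per organ, decay-corrected, mean ± SD.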

Kidney [5] = assay: Biodistribution in ICR mouse kidney at 370 kBq, iv after 60 mins by gamma-counting analysis; format: ADME, organism-based; details: in vivo, 1 h; summary of the method: as §2
Spleen [6] = assay: Biodistribution in ICR mouse spleen at 370 kBq, iv after 60 mins by gamma-counting analysis; format: ADME, organism-based; details: in vivo, 1 h; summary of the method: as §1
Brain [7] = assay: Biodistribution in ICR mouse brain at 370 kBq, iv after 60 mins by gamma-counting analysis; format: ADME, organism-based; details: in vivo, 1 h; summary of the method: as §2
Bone [8] = assay: Biodistribution in ICR mouse bone at 370 kBq, iv after 30 mins by gamma-counting analysis; format: ADME, organism-based, Bone element; details: in vivo, 0.5 h; summary of the method: as §2
Muscle tissue [9] = assay: Biodistribution in ICR mouse muscle at 370 kBq, iv after 30 mins by gamma-counting analysis; format: ADME, organism-based; details: in vivo, 0.5 h; summary of the method: as §1
Intestine [10] = assay: Biodistribution in ICR mouse intestine assessed per organ at 370 kBq, iv after 30 mins by gamma-counting analysis; format: ADME, organism-based; details: in vivo, 0.5 h; summary of the method: as §3
Stomach [11] = assay: Biodistribution in ICR mouse stomach assessed per organ at 370 kBq, iv after 30 mins by gamma-counting analysis; format: ADME, organism-based; details: in vivo, 0.5 h; summary of the method: as §1
Liver = assay: Biodistribution in ICR mouse liver at 370 kBq, iv after 30 mins by gamma-counting analysis; format: ADME, organism-based; details: in vivo, 0.5 h; summary of the method: as §2
Brain [12] = assay: Biodistribution in ICR mouse brain at 370 kBq, iv after 30 mins by gamma-counting analysis; format: ADME, organism-based; details: in vivo, 0.5 h; summary of the method: as §2
Heart = assay: Biodistribution in ICR mouse heart at 370 kBq, iv after 30 mins by gamma-counting analysis; format: ADME, organism-based; details: in vivo, 0.5 h; summary of the method: as §2
Muscle tissue [13] = assay: Biodistribution in ICR mouse muscle at 370 kBq, iv after 2 mins by gamma-counting analysis; format: ADME, organism-based; details: in vivo; summary of the method: as §1
Intestine [14] = assay: Biodistribution in ICR mouse intestine assessed per organ at 370 kBq, iv after 2 mins by gamma-counting analysis; format: ADME, organism-based; details: in vivo; summary of the method: as §3
Stomach [15] = assay: Biodistribution in ICR mouse stomach assessed per organ at 370 kBq, iv after 2 mins by gamma-counting analysis; format: ADME, organism-based; details: in vivo; summary of the method: as §1
Spleen [16] = assay: Biodistribution in ICR mouse spleen at 370 kBq, iv after 2 mins by gamma-counting analysis; format: ADME, organism-based; details: in vivo; summary of the method: as §1
[17] = Lipophilicity, log D of the compound at pH 7.4 by shake flask method; format: physicochemical; details: buffer
Summary of the method: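 Shake flask: radiotracer (370 kBq) in 3 mL 1-octanol plus 3 mL 0.05 M sodium phosphate buffer pH 7.4, vortexed 3 min at room temperature, then centrifuged. Both phases were gamma-counted and log D = log(cpm/mL octanol ÷ cpm/mL buffer). The octanol layer was repartitioned until values were consistent. Triplicate, repeated three times.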

Kidney [18] = assay: Biodistribution in ICR mouse kidney at 370 kBq, iv after 60 mins by gamma-counting analysis in presence of haloperidol relative to control; format: ADME, organism-based; details: in vivo, 1 h
Summary of the method: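 Male ICR mice (n = 5) got saline or haloperidol (0.1 mL, 1.0 mg/kg) via tail vein 5 min before 370 kBq tracer iv. Tissues were taken 60 min later and γ-counted as %ID/g (intestine as %ID/organ). Control and blocked groups were compared by two-tailed independent Student's t test, p ≤ 0.05.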

Hippocampus = assay: Drug uptake in Sprague-Dawley rat hippocampus at 12.2 MBq, iv after 60 mins by autoradiography; format: ADME, organism-based; details: in vivo, 1 h
Summary of the method: (§4)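 [¹⁸F]-labelled tracer (0.2 mL, 12.2 MBq) given intravenously to conscious Sprague-Dawley rats (n = 3). Each rat was killed by cervical dislocation 60 min after injection. The brain was removed and frozen in liquid nitrogen, and 20 μm coronal sections were cut on a cryostat for ex vivo autoradiography of regional radioactivity.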

Rattus norvegicus [19] = assay: Biodistribution in Sprague-Dawley rat olfactory bulb at 23 MBq, iv after 60 mins by microPET imaging/CT study in presence of haloperidol; format: ADME, organism-based; details: in vivo, 1 h
Summary of the method: (§5)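 Sprague-Dawley rats under isoflurane (1.5–2.5%) in oxygen received 23 MBq radiotracer (0.2 mL saline) via tail vein. Blocking animals were pre-injected with haloperidol (0.2 mL, 1 mg/kg) 5 min before the tracer. MicroPET emission was acquired for 30 min starting 60 min post-injection, followed by a 5 min CT scan; images were summed over 60–90 min.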

Rattus norvegicus [20] = assay: Biodistribution in Sprague-Dawley rat internal capsule at 23 MBq, iv after 60 mins by microPET imaging/CT study in presence of haloperidol; format: ADME, organism-based; details: in vivo, 1 h; summary of the method: as §5
Thalamus = assay: Biodistribution in Sprague-Dawley rat thalamus at 23 MBq, iv after 60 mins by microPET imaging/CT study in presence of haloperidol; format: ADME, organism-based; details: in vivo, 1 h; summary of the method: as §5
Hypothalamus = assay: Biodistribution in Sprague-Dawley rat hypothalamus at 23 MBq, iv after 60 mins by microPET imaging/CT study in presence of haloperidol; format: ADME, organism-based; details: in vivo, 1 h; summary of the method: as §5
[21] = Drug uptake in Sprague-Dawley rat paramedian lobule at 12.2 MBq, iv after 60 mins by autoradiography; format: ADME, organism-based; details: in vivo, 1 h; summary of the method: as §4
[22] = Drug uptake in Sprague-Dawley rat lateral ventricle at 12.2 MBq, iv after 60 mins by autoradiography; format: ADME, organism-based; details: in vivo, 1 h; summary of the method: as §4
[23] = Drug uptake in Sprague-Dawley rat white matter at 12.2 MBq, iv after 60 mins by autoradiography; format: ADME, organism-based; details: in vivo, 1 h; summary of the method: as §4
Cortex = assay: Drug uptake in Sprague-Dawley rat cortex at 12.2 MBq, iv after 60 mins by autoradiography; format: ADME, organism-based; details: in vivo, 1 h; summary of the method: as §4
Brain [24] = assay: Biodistribution in ICR mouse brain assessed as reduction in radiotracer uptake at 370 kBq, iv after 60 minutes by gamma-counting analysis in presence of SA4503 relative to control; format: ADME, organism-based; parameters: scale not given: the % may be the effect or the level left; details: in vivo, 1 h
Summary of the method: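 Male ICR mice got saline or SA4503 (0.1 mL; 2, 5, 10 or 2.2 μmol/kg) via tail vein 5 min before 370 kBq tracer (0.1 mL) iv. They were decapitated at 60 min and tissues γ-counted. Percent change was taken against saline controls, with two-tailed Student's t test, p ≤ 0.05.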

In the case of `[18F]CCOCCOCCOc1ccc(CN2CCC3(CC2)OCc2ccccc23)cc1`, the Drug uptake (Muscle tissue [1]) is reported as 2.62 % ID/g, the Drug uptake (Blood) is reported as 3.52 % ID/g and the Drug uptake (Bone [2]) is reported as 4.51 % ID/g. The Drug uptake (Muscle tissue [3]) was 2.64 % ID/g, the Drug uptake (Intestine [4]) was 4.68 %ID and the Drug uptake (Kidney [5]) was 4.37 % ID/g. The Drug uptake (Spleen [6]) was 5.43 % ID/g, the Drug uptake (Brain [7]) was 4.63 % ID/g and the Drug uptake (Bone [8]) was 4.1 % ID/g. The Drug uptake (Muscle tissue [9]) was 2.42 % ID/g, the Drug uptake (Intestine [10]) was 6.72 %ID and the Drug uptake (Stomach [11]) was 2 %ID. For the same compound, the Drug uptake (Liver) was 8.67 % ID/g, the Drug uptake (Brain [12]) was 5.2 % ID/g and the Drug uptake (Heart) was 2.95 % ID/g. The Drug uptake (Muscle tissue [13]) was 3.22 % ID/g, the Drug uptake (Intestine [14]) was 6.21 %ID and the Drug uptake (Stomach [15]) was 2.19 %ID. For the same compound, the Drug uptake (Spleen [16]) was 5.35 % ID/g, the logD [17] was 1.9 and the Drug uptake (Kidney [18]) was 11%.
Compound `[18F]CCOc1ccc(CN2CCC3(CC2)OCc2ccccc23)cc1` has a Drug uptake (Muscle tissue [1]) of 4.01 % ID/g, a Drug uptake (Blood) of 1.2 % ID/g and a Drug uptake (Bone [2]) of 4.27 % ID/g. It also gave a Drug uptake (Muscle tissue [3]) of 4.41 % ID/g, a Drug uptake (Intestine [4]) of 7.81 %ID and a Drug uptake (Kidney [5]) of 10.87 % ID/g. For the same compound, the Drug uptake (Spleen [6]) was 8.52 % ID/g, the Drug uptake (Brain [7]) was 9.1 % ID/g and the Drug uptake (Bone [8]) was 3.3 % ID/g. For the same compound, the Drug uptake (Muscle tissue [9]) was 4.59 % ID/g, the Drug uptake (Intestine [10]) was 8.02 %ID and the Drug uptake (Stomach [11]) was 1.09 %ID. It also gave a Drug uptake (Liver) of 15.3 % ID/g, a Drug uptake (Brain [12]) of 9.32 % ID/g and a Drug uptake (Heart) of 14.39 % ID/g. The Drug uptake (Muscle tissue [13]) was 5.45 % ID/g, the Drug uptake (Intestine [14]) was 6.62 %ID and the Drug uptake (Stomach [15]) was 1.45 %ID. For the same compound, the Drug uptake (Spleen [16]) was 4.84 % ID/g, the logD [17] was 2.41 and the Drug uptake (Hippocampus) was “Active”. The Drug uptake (Rattus norvegicus [19]) was “Active”, the Drug uptake (Rattus norvegicus [20]) was “Active” and the Drug uptake (Thalamus) was “Active”. The Drug uptake (Hypothalamus) was “Active”, the Drug uptake [21] was “Active” and the Drug uptake [22] was “Active”. For the same compound, the Drug uptake [23] was “Active”, the Drug uptake (Cortex) was “Active” and the Activity (Brain [24]) was 46%. It also gave a Drug uptake (Kidney [18]) of -47%.
